Reference: ChEMBL document CHEMBL3120102, “Structure-based design, synthesis and biological evaluation of novel anthra[1,2-d]imidazole-6,11-dione homologues as potential antitumor agents” (2013)

Experiments:
Type in all cases: functional
SK-MEL-5 = experiment: Cytotoxicity against human SK-MEL-5 cells assessed as growth inhibition after 48 hrs by SRB assay
Summary of the method: (§1)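 NCI 60-cell-line screen, five-dose stage: each cell line exposed for 48 h to five concentrations spanning five log steps; cellular protein measured by sulforhodamine B colorimetry. A time-zero cell control and plates without drug are used to derive GI50, TGI and LC50 from log-concentration dose-response curves.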

ACHN = experiment: Cytotoxicity against human ACHN cells assessed as growth inhibition after 48 hrs by SRB assay
Summary of the method: (§2)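 NCI 60-cell-line five-dose screen at […]. Drug exposure was 48 h, followed by sulforhodamine B protein staining. GI50, TGI and LC50 were calculated against a time-zero control and untreated plates, with dose–response curves plotted from log10 concentration.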

OVCAR-3 = experiment: Cytotoxicity against human OVCAR3 cells assessed as cell growth at 10 uM after 48 hrs by SRB assay; conditions: OVCAR-3, 48 h, read-out: Activity
Summary of the method: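 First stage of the NCI 60 human tumour cell line screen: a single dose is tested against every line. Cell growth is read as cellular protein by sulforhodamine B colorimetry after 48 h of drug exposure, with reference to a time-zero control and to untreated plates.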

[1] = (§3) Cytotoxicity against human UACC257 cells assessed as growth inhibition after 48 hrs by SRB assay; conditions: UACC-257, 48 h
Summary of the method: (§4)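 NCI 60-cell-line screen, two stages. Five-dose testing at […]. Cellular protein measured by sulforhodamine B colorimetry after 48 h drug exposure. A time-zero control and drug-free plates are used to derive GI50, TGI and LC50 from dose-response curves plotted as log10 concentration per cell line.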

UACC-257 = experiment: as §3; summary of the method: as §4
A549 = experiment: Cytotoxicity against human A549 cells assessed as growth inhibition after 48 hrs by SRB assay; summary of the method: as §2
SW-620 = experiment: Cytotoxicity against human SW620 cells assessed as growth inhibition after 48 hrs by SRB assay; summary of the method: as §4
SNB-75 = experiment: Cytotoxicity against human SNB75 cells assessed as growth inhibition after 48 hrs by SRB assay; summary of the method: as §4
RPMI-8226 = experiment: Cytotoxicity against human RPMI8226 cells assessed as growth inhibition after 48 hrs by SRB assay; summary of the method: as §1
NCI-H522 = experiment: Cytotoxicity against human NCI-H522 cells assessed as growth inhibition after 48 hrs by SRB assay; summary of the method: as §1
SR = experiment: Cytotoxicity against human SR cells assessed as growth inhibition after 48 hrs by SRB assay; summary of the method: as §4
[2] = (§5) Cytotoxicity against human Hs578T cells assessed as growth inhibition after 48 hrs by SRB assay; conditions: Hs-578T; summary of the method: as §2
Hs-578T = experiment: as §5; summary of the method: as §2
DU-145 = experiment: Cytotoxicity against human DU145 cells assessed as growth inhibition after 48 hrs by SRB assay; summary of the method: as §2
SF-539 = experiment: Cytotoxicity against human SF539 cells assessed as growth inhibition after 48 hrs by SRB assay; summary of the method: as §1
HL-60(TB) = experiment: Cytotoxicity against human HL-60(TB) cells assessed as growth inhibition after 48 hrs by SRB assay
Summary of the method: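 NCI 60-cell panel five-concentration stage (0.01, 0.1, 1, 10, 100) in HL-60(TB). Cellular protein was measured by sulforhodamine B colorimetry after 48 h of exposure. A time-zero cell control and untreated plates allowed calculation of GI50, TGI and LC50. These were read from log10 concentration dose-response curves.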

MOLT-4 = experiment: Cytotoxicity against human MOLT4 cells assessed as growth inhibition after 48 hrs by SRB assay; summary of the method: as §1
TK-10 = experiment: Cytotoxicity against human TK10 cells assessed as growth inhibition after 48 hrs by SRB assay; summary of the method: as §4
SK-MEL-28 = experiment: Cytotoxicity against human SK-MEL-28 cells assessed as growth inhibition after 48 hrs by SRB assay; summary of the method: as §1
SF-295 = experiment: Cytotoxicity against human SF295 cells assessed as growth inhibition after 48 hrs by SRB assay; summary of the method: as §1
[3] = Cytotoxicity against human Hs578T cells assessed as cell growth at 10 uM after 48 hrs by SRB assay; conditions: Hs-578T, read-out: Activity
NCI-H226 = experiment: Cytotoxicity against human NCI-H226 cells assessed as growth inhibition after 48 hrs by SRB assay; summary of the method: as §1
786-0 = experiment: Cytotoxicity against human 786-0 cells assessed as growth inhibition after 48 hrs by SRB assay; summary of the method: as §2
OVCAR-8 = experiment: Cytotoxicity against human OVCAR8 cells assessed as growth inhibition after 48 hrs by SRB assay; summary of the method: as §1
NCI-H460 = experiment: Cytotoxicity against human NCI-H460 cells assessed as growth inhibition after 48 hrs by SRB assay; summary of the method: as §1
SK-MEL-2 = experiment: Cytotoxicity against human SK-MEL-2 cells assessed as growth inhibition after 48 hrs by SRB assay; summary of the method: as §1
[4] = (§6) Cytotoxicity against human UO31 cells assessed as growth inhibition after 48 hrs by SRB assay; conditions: UO-31, 48 h; summary of the method: as §4
UO-31 = experiment: as §6; summary of the method: as §4
[5] = read-out: LC50 (the source's name)

Question: For `CN(C)CCCSc1nc2ccc3c(c2[nH]1)C(=O)c1ccccc1C3=O`, which “growth inhibition (GI)” value (SK-MEL-5) is on record?
Answer: Its value is “Dose-dependent effect”.

Question: What about the GI50 (SK-MEL-5; SK-MEL-5, 48 h) of the same molecule?
Answer: Its GI50 is 11.1 µM.

Question: And the TGI (SK-MEL-5; SK-MEL-5, 48 h)?
Answer: Its TGI is 23.1 µM.

Question: What about the GI50 (ACHN) of the same molecule?
Answer: Its GI50 is 1.74 µM.

Question: What about the TGI (ACHN) of the same molecule?
Answer: Its TGI is 15 µM.

Question: What about the “growth inhibition (GI)” value (ACHN) of the same molecule?
Answer: Its value is “Dose-dependent effect”.

Question: What about the CC50 (ACHN; [5]) of the same molecule?
Answer: The CC50 was 38.7 µM.

Question: What about the growth at 10 µM (OVCAR-3) of the same molecule?
Answer: Its growth at 10 µM is 59.3%.

Question: And the GI50 [1]?
Answer: Its GI50 is 19.8 µM.

Question: What about the TGI [1] of the same molecule?
Answer: The TGI was 34.1 µM.

Question: What about the “growth inhibition (GI)” value (UACC-257) of the same molecule?
Answer: The value was “Dose-dependent effect”.

Question: And the “growth inhibition (GI)” value (A549)?
Answer: Its value is “Dose-dependent effect”.

Question: And the TGI (A549; A549, 48 h)?
Answer: Its TGI is 12.6 µM.

Question: And the “growth inhibition (GI)” value (SW-620)?
Answer: Its value is “Dose-dependent effect”.

Question: And the GI50 (SW-620; SW-620, 48 h)?
Answer: The GI50 was 1.99 µM.

Question: What about the TGI (SW-620; SW-620, 48 h) of the same molecule?
Answer: Its TGI is 6.29 µM.

Question: And the “growth inhibition (GI)” value (SNB-75)?
Answer: The value was “Dose-dependent effect”.

Question: And the GI50 (SNB-75; SNB-75, 48 h)?
Answer: Its GI50 is < 0.01 µM.

Question: And the TGI (SNB-75; SNB-75, 48 h)?
Answer: The TGI was < 0.01 µM.

Question: What about the “growth inhibition (GI)” value (RPMI-8226) of the same molecule?
Answer: Its value is “Dose-dependent effect”.

Question: What about the GI50 (RPMI-8226; RPMI-8226, 48 h) of the same molecule?
Answer: The GI50 was 1.25 µM.

Question: And the TGI (RPMI-8226; RPMI-8226, 48 h)?
Answer: Its TGI is 4.62 µM.

Question: And the “growth inhibition (GI)” value (NCI-H522)?
Answer: Its value is “Dose-dependent effect”.

Question: What about the GI50 (NCI-H522; NCI-H522, 48 h) of the same molecule?
Answer: The GI50 was 12.2 µM.

Question: What about the TGI (NCI-H522; NCI-H522, 48 h) of the same molecule?
Answer: Its TGI is 24.9 µM.

Question: And the CC50 (NCI-H522; NCI-H522, 48 h, read-out: LC50 (the source's name))?
Answer: The CC50 was 50.5 µM.

Question: What about the GI50 (SR) of the same molecule?
Answer: The GI50 was 0.43 µM.

Question: What about the TGI (SR) of the same molecule?
Answer: The TGI was 3.47 µM.

Question: What about the “growth inhibition (GI)” value (SR) of the same molecule?
Answer: The value was “Dose-dependent effect”.

Question: And the GI50 [2]?
Answer: Its GI50 is 4.84 µM.

Question: And the TGI [2]?
Answer: Its TGI is 22.9 µM.

Question: What about the CC50 [2, 5] of the same molecule?
Answer: Its CC50 is 65 µM.

Question: And the “growth inhibition (GI)” value (Hs-578T)?
Answer: Its value is “Dose-dependent effect”.

Question: And the “growth inhibition (GI)” value (DU-145)?
Answer: Its value is “Dose-dependent effect”.

Question: And the GI50 (DU-145; DU-145, 48 h)?
Answer: Its GI50 is 2.38 µM.

Question: And the TGI (DU-145; DU-145, 48 h)?
Answer: Its TGI is 12.9 µM.

Question: What about the CC50 (DU-145; DU-145, 48 h, read-out: LC50 (the source's name)) of the same molecule?
Answer: The CC50 was 35.9 µM.

Question: What about the “growth inhibition (GI)” value (SF-539) of the same molecule?
Answer: Its value is “Dose-dependent effect”.

Question: And the GI50 (SF-539; SF-539, 48 h)?
Answer: The GI50 was 10.9 µM.

Question: And the TGI (SF-539; SF-539, 48 h)?
Answer: The TGI was 22.7 µM.

Question: What about the CC50 (SF-539; SF-539, 48 h, read-out: LC50 (the source's name)) of the same molecule?
Answer: The CC50 was 47.7 µM.

Question: And the “growth inhibition (GI)” value (HL-60(TB))?
Answer: Its value is “Dose-dependent effect”.

Question: What about the GI50 (HL-60(TB); HL-60, 48 h) of the same molecule?
Answer: Its GI50 is 2.41 µM.

Question: And the TGI (HL-60(TB); HL-60, 48 h)?
Answer: Its TGI is 8.52 µM.

Question: And the “growth inhibition (GI)” value (MOLT-4)?
Answer: The value was “Dose-dependent effect”.

Question: And the GI50 (MOLT-4; MOLT-4, 48 h)?
Answer: The GI50 was 2.06 µM.

Question: And the TGI (MOLT-4; MOLT-4, 48 h)?
Answer: The TGI was 6.6 µM.

Question: What about the “growth inhibition (GI)” value (TK-10) of the same molecule?
Answer: The value was “Dose-dependent effect”.

Question: And the GI50 (TK-10; TK-10, 48 h)?
Answer: Its GI50 is 1.37 µM.

Question: And the TGI (TK-10; TK-10, 48 h)?
Answer: Its TGI is 13.5 µM.

Question: What about the “growth inhibition (GI)” value (SK-MEL-28) of the same molecule?
Answer: The value was “Dose-dependent effect”.

Question: What about the GI50 (SK-MEL-28; SK-MEL-28, 48 h) of the same molecule?
Answer: The GI50 was 13.5 µM.

Question: What about the TGI (SK-MEL-28; SK-MEL-28, 48 h) of the same molecule?
Answer: Its TGI is 26.3 µM.

Question: And the “growth inhibition (GI)” value (SF-295)?
Answer: The value was “Dose-dependent effect”.

Question: What about the GI50 (SF-295; SF-295, 48 h) of the same molecule?
Answer: Its GI50 is 14.8 µM.

Question: And the TGI (SF-295; SF-295, 48 h)?
Answer: Its TGI is 28.4 µM.

Question: What about the growth at 10 µM [3] of the same molecule?
Answer: Its growth at 10 µM is 69.3%.

Question: And the “growth inhibition (GI)” value (NCI-H226)?
Answer: Its value is “Dose-dependent effect”.

Question: And the TGI (NCI-H226; NCI-H226, 48 h)?
Answer: The TGI was 22.1 µM.

Question: And the “growth inhibition (GI)” value (786-0)?
Answer: Its value is “Dose-dependent effect”.

Question: And the GI50 (786-0; 786-0, 48 h)?
Answer: Its GI50 is 9.73 µM.

Question: And the TGI (786-0; 786-0, 48 h)?
Answer: The TGI was 23.8 µM.

Question: What about the “growth inhibition (GI)” value (OVCAR-8) of the same molecule?
Answer: Its value is “Dose-dependent effect”.

Question: And the GI50 (OVCAR-8; OVCAR-8, 48 h)?
Answer: The GI50 was 6.12 µM.

Question: And the TGI (OVCAR-8; OVCAR-8, 48 h)?
Answer: Its TGI is 21.5 µM.

Question: And the “growth inhibition (GI)” value (NCI-H460)?
Answer: Its value is “Dose-dependent effect”.

Question: And the TGI (NCI-H460; NCI-H460, 48 h)?
Answer: The TGI was 12.8 µM.

Question: What about the “growth inhibition (GI)” value (SK-MEL-2) of the same molecule?
Answer: Its value is “Dose-dependent effect”.

Question: And the GI50 (SK-MEL-2; SK-MEL-2, 48 h)?
Answer: Its GI50 is 13.3 µM.

Question: And the TGI (SK-MEL-2; SK-MEL-2, 48 h)?
Answer: Its TGI is 26.3 µM.

Question: And the GI50 [4]?
Answer: Its GI50 is 0.564 µM.

Question: What about the TGI [4] of the same molecule?
Answer: Its TGI is 11.7 µM.

Question: What about the “growth inhibition (GI)” value (UO-31) of the same molecule?
Answer: Its value is “Dose-dependent effect”.
